From publication PMC2232887 (The Journal of General Physiology, 2000) come the findings set out here.

Assay [1] deals with hybrid OLFα+RETβ channels (UniProt Q00195+Q28181). The assay is classed as biochemical. To be noted: for block of channels by L-cis diltiazem: 10 μM L-cis diltiazem. A digest of the protocol:
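Xenopus oocytes were co-injected with olfactory α and rod β subunit mRNAs. Inside-out patches were recorded at 21–24°C in standard patch solution (115 mM NaCl, 5 EGTA, 1 EDTA, 5 HEPES, pH 7.5), held at −75 mV. Rod β incorporation was checked by applying 10 μM l-cis diltiazem. Currents were normalised to Imax at 2 mM cGMP.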

Assay [2] relates to heteromeric RETα+β channels. Type of assay: biochemical, bovine. To be noted: 10 μM L-cis diltiazem, saturating (2 mM) cGMP.
Another assay deals with native rod CNG channels. The assay can be described thus: Inside-out patch recording of native rod CNG channels from rod outer segments. The assay is classed as biochemical, tiger salamanders (Ambystoma tigrinum). To be noted: for effect on the kinetics, cGMP sensitivity, or maximal current: in the absence of genistein. In a few lines:
(§1)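 Dark-adapted (1 h) tiger salamanders were anaesthetised in ice-cold […] (1 g/liter, 20 min). Retinas were triturated under dim red light, and inside-out patches were excised from rod or cone outer segments. Pipettes were 3–5 MΩ (115 mM NaCl, 5 EGTA, 1 EDTA, 5 HEPES, pH 7.5). Held at −75 mV; currents normalised to 2 mM cGMP Imax. Closed channels were pre-exposed 1 min to test compound, then given 2 mM cGMP. Ki from modified Hill fit.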

In the next assay the test system is native cone CNG channels. The assay can be described thus: Inside-out patch recording of native cone CNG channels from cone outer segments. The assay is classed as biochemical, tiger salamanders (Ambystoma tigrinum). A digest of the protocol:
as §1

In assay [3] the target is T1, heteromeric OLFα+β channels (Rattus norvegicus, UniProt Q00195+Q64359).
T1 sequence (Q00195 1-664): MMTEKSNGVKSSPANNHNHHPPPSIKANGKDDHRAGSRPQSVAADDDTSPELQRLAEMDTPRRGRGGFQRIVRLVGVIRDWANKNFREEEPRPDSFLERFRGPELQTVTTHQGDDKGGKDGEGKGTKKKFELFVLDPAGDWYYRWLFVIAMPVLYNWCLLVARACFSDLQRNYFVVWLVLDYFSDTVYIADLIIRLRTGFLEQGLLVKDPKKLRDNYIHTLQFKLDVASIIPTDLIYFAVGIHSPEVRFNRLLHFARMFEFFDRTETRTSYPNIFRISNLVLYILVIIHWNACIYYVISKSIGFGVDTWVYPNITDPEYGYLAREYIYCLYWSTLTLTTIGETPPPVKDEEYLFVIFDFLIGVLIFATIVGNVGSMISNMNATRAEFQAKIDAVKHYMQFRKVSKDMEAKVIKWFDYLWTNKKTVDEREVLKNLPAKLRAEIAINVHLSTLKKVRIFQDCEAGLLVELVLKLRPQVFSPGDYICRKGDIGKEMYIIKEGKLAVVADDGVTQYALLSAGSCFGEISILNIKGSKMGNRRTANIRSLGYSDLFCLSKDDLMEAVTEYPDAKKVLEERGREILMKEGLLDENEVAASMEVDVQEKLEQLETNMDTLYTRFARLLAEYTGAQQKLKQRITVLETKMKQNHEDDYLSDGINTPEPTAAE
T1 sequence (Q64359 1-575): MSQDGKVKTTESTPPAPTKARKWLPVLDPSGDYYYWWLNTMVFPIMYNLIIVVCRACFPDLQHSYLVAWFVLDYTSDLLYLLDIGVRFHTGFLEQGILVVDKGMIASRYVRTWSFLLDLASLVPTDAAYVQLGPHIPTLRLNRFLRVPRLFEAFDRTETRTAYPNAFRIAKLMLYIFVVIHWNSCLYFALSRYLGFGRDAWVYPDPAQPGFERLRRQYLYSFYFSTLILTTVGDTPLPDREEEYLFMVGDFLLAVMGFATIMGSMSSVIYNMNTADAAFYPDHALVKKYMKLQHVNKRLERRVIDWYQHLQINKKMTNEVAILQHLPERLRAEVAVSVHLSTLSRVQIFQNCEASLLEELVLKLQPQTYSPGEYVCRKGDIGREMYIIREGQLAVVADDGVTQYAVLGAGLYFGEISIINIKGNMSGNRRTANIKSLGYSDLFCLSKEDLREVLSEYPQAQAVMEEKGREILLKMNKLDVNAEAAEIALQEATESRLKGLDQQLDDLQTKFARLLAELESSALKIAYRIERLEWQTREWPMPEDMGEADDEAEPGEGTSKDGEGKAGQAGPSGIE
The assay is classed as biochemical. To be noted: closed and fully activated channels.

The subject of assay [4] is native olfactory CNG channels. The assay is classed as biochemical, tiger salamanders. In a few lines: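 Olfactory epithelium from land-phase tiger salamanders was digested with papain for 18–22 min at 21°C, washed 10 min in ice-cold solution and triturated to single neurons. Excised patches used 10–20 MΩ pipettes. Held at −75 mV; currents normalised to 2 mM cGMP Imax; mean ± SEM.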

Assay [5] deals with T2, homomeric RETα channels (α subunits of the bovine rod photoreceptor CNG channel) (Bos taurus, UniProt Q00194).
T2 sequence (Q00194 1-690): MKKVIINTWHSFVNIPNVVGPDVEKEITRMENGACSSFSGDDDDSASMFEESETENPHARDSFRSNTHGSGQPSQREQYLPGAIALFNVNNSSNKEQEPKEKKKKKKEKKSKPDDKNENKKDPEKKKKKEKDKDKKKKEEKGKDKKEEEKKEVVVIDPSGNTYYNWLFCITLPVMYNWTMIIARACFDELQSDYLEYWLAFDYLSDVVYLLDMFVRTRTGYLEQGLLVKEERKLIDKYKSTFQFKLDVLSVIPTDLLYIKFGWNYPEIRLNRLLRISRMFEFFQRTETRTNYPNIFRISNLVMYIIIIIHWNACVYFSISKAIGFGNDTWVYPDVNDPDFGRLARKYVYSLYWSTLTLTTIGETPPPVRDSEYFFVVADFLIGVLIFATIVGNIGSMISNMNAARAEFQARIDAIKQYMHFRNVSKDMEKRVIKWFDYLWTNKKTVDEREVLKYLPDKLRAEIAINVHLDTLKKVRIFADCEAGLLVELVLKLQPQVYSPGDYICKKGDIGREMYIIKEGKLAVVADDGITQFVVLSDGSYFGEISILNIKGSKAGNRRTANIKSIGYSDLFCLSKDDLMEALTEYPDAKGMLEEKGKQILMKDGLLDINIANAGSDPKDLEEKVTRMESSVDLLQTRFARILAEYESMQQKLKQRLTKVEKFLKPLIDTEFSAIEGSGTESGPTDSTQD
Type of assay: biochemical. A digest of the protocol: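 Bovine rod CNG α-subunit cRNA was injected into Xenopus oocytes (50 nl at 1 ng/nl). After 2–7 d, vitelline membrane was removed. Inside-out patches were recorded at 21–24°C with 2–3 MΩ pipettes in standard patch solution (115 mM NaCl, 5 EGTA, 1 EDTA, 5 HEPES, pH 7.5), held at −75 mV. Perfusion switched in 50 ms. Test compound (DMSO stock) was applied before or after 2 mM cGMP. Ki and Hill coefficient from modified Hill fit.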

Assay [6] deals with T3, homomeric OLFα channels (rat olfactory CNG channels) (Rattus norvegicus, UniProt Q00195).
T3 sequence (Q00195 1-664): T1 sequence (Q00195 1-664)
Type of assay: biochemical. To be noted: concentrations up to 500 μM.

In assay [7] the target is heteromeric RETα+β channels (Bos taurus, UniProt Q00194). The assay is classed as biochemical, bovine.
Setting [8] is: closed channels, saturating genistein (500 μM).
Where [9] appears, read: fully activated, saturating cGMP (2 mM).

Structures are written as SMILES. Where “and” joins values, the source holds several entries; their conditions need not be identical. Equal values may be shown once. Read-outs that look alike come from different tables or passages of the source.

Chain of hybrid OLFα+RETβ channels (Q28181 whole entry, one chain of several): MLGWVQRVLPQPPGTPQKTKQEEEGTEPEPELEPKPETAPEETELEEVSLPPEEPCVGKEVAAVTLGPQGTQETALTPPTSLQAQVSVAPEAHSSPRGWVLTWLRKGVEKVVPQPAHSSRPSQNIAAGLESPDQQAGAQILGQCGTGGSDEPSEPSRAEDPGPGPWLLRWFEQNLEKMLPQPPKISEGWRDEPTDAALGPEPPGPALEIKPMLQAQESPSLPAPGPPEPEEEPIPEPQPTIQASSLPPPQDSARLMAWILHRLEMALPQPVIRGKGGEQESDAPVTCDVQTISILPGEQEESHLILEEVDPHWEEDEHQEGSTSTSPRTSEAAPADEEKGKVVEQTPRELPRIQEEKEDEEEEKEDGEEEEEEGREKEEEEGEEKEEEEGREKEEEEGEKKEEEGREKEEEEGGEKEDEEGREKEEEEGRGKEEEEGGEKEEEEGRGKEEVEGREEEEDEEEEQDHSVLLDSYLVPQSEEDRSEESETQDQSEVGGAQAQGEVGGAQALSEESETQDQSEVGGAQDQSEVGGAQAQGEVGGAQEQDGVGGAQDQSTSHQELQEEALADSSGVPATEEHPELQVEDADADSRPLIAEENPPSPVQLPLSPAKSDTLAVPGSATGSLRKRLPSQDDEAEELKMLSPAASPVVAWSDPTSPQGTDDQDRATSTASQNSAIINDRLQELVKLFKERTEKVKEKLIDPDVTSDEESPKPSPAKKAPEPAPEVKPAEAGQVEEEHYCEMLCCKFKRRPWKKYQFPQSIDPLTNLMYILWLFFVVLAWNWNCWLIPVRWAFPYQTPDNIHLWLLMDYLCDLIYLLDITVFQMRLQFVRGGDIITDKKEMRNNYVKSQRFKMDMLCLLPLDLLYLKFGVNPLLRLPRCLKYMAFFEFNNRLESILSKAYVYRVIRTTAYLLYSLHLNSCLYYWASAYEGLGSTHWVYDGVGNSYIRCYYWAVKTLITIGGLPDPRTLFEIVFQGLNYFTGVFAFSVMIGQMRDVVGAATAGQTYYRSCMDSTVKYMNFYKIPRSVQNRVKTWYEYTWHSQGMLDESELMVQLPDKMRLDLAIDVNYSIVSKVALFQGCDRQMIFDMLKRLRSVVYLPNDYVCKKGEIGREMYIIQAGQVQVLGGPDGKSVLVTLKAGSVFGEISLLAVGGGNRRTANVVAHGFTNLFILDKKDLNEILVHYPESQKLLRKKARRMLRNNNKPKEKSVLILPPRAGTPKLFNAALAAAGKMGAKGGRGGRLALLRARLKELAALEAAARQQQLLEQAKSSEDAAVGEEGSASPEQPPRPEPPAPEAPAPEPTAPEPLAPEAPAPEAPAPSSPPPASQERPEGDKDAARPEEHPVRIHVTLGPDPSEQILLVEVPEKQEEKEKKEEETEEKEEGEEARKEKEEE
Chain of heteromeric RETα+β channels (Bos taurus, UniProt Q00194) (Q28181 whole entry partner, one chain of several): as the sequence (Q28181 whole entry, one chain of several) above

Take `COc1ccc([C@H]2Sc3ccccc3N(CCN(C)C)C(=O)[C@H]2OC(C)=O)cc1` (relative stereo) [L-cis diltiazem]: the “block of channels by L-cis diltiazem” value in assay [1] (OLFα to RETβ mRNA ratio 1:1.5) was 36.8 ± 2.9%; in assay [1] (OLFα to RETβ mRNA ratio 1:3), 32.8 ± 1.4%. Moreover, the “inhibition of channels by L-cis diltiazem” value in assay [2] (RETα to RETβ mRNA ratio 1:5) is recorded as 50%; in assay [2] (RETα to RETβ mRNA ratio 1:8) it was 78%; in assay [2] (RETα to RETβ mRNA ratio 1:10), 80%.

For the compound `Nc1ncnc2c1ncn2[C@@H]1O[C@H](COP(=O)(O)OP(=O)(O)NP(=O)(O)O)[C@@H](O)[C@H]1O` [AMP-PNP, adenylylimidodiphosphate], the “effect on the kinetics, cGMP sensitivity, or maximal current” value in the assay with native rod CNG channels was “no effect”.

Consider `O=CN/C=C/c1cc(O)ccc1O` [erbstatin], for which the “effect on the kinetics, cGMP sensitivity, or maximal current” value in the assay on native rod CNG channels is “no effect”.

For the compound `O=c1c(-c2ccc(O)cc2)coc2cc(O)cc(O)c12` [genistein], the “maximal inhibition of closed channels by saturating genistein” value is recorded as 50 ± 3% in the assay with native cone CNG channels (setting [8]), 61 ± 8% with native rod CNG channels (setting [8]) and 28 ± 4% in [4] (setting [8]). The “inhibition of fully activated channels by genistein” value is given as 37 ± 3% with native cone CNG channels (setting [9]), 31 ± 4% in the assay with native rod CNG channels (setting [9]), 11 ± 4% in assay [4] (setting [9]) and 67 ± 4% in assay [5] (setting [9]). Besides, in the assay on native rod CNG channels (closed channels pre-exposed to 100 μM genistein for 1 min, then 2 mM cGMP), the “τ of slowly activating CNG current component after genistein pretreatment” value stood at 8.5 s. The “time constant of genistein inhibition” value in the assay on native rod CNG channels (open, fully activated channels) was 1.2 s; in assay [5] (open, fully activated channels) it was 9 s; in assay [7] (open, fully activated channels), around 1 s. The “effect of genistein on hybrid channels” value in assay [1] (closed and fully activated states) is “no effect”. For the same compound, in assay [3], the “genistein inhibition compared with native olfactory channels” value is given as “inhibited to an even greater extent than were native olfactory channels”. Besides, the “Hill coefficient of genistein inhibition” value in assay [5] (closed channels) is around 2; in assay [5] (open, fully activated channels), around 1; in assay [7] (closed channels) it was ~2 and ~1; in assay [7] (open, fully activated channels), around 1. The Ki in assay [5] (read-out: apparent K i for genistein, closed channels) was determined as 4 µM. Also, in assay [6] (closed channels), the “genistein inhibition of closed channels” value is given as “fails to inhibit”. For the same compound, in [6] (fully activated channels), the “genistein inhibition of fully activated channels” value is on record as “fails to inhibit”.
